Blank lines part the entries; values can stand above or below the compound they belong to. The source made the active and inactive calls. No cut-off for these calls is given here.
Experiments:
[1] = target: T1, DNA topoisomerase 1 (Homo sapiens) (UniProt P11387); assay: Inhibition of recombinant Top1 (unknown origin) using 3'-[32P]-end-labeled 117 bp oligonucleotide as substrate after 20 mins by SDS-PAGE analysis
T1 sequence (whole entry): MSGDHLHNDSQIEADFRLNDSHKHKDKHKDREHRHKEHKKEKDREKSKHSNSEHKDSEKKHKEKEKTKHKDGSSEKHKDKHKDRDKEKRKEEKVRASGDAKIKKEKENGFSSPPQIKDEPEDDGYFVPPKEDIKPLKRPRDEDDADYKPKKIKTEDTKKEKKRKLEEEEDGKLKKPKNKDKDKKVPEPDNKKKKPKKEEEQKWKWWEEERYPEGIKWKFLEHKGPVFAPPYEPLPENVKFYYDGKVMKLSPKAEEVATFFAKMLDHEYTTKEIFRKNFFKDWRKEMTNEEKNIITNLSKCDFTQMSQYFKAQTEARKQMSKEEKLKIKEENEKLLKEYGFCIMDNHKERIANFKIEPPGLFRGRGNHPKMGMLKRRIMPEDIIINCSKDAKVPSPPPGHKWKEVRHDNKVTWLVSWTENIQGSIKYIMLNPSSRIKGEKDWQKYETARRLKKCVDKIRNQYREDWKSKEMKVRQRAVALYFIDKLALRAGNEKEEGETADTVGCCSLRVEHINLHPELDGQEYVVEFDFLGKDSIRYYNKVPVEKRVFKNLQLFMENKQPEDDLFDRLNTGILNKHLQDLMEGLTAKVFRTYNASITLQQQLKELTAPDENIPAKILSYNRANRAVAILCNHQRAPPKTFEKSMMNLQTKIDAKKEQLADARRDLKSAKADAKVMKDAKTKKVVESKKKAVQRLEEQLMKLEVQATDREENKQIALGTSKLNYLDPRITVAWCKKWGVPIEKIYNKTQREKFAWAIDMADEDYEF
Outline: (§1)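 3′-[32P]-end-labeled 117-bp DNA at 2 nM incubated with recombinant Top1 at 25 °C for 20 min across a range of compound concentrations. Stopped with SDS (0.5% final) plus formamide loading dye, then 20% denaturing PAGE. Dried gels were phosphorimaged.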

[2] = target: Tyrosyl-DNA phosphodiesterase 1 (Homo sapiens, UniProt Q9NUW8); assay: Inhibition of recombinant Tdp1 (unknown origin) using 5'-[32P]-labeled single-stranded DNA oligonucleotide containing 3'-phosphotyrosine as substrate after 15 mins by PAGE analysis
Sequence of Tyrosyl-DNA phosphodiesterase 1 (Q9NUW8 whole entry): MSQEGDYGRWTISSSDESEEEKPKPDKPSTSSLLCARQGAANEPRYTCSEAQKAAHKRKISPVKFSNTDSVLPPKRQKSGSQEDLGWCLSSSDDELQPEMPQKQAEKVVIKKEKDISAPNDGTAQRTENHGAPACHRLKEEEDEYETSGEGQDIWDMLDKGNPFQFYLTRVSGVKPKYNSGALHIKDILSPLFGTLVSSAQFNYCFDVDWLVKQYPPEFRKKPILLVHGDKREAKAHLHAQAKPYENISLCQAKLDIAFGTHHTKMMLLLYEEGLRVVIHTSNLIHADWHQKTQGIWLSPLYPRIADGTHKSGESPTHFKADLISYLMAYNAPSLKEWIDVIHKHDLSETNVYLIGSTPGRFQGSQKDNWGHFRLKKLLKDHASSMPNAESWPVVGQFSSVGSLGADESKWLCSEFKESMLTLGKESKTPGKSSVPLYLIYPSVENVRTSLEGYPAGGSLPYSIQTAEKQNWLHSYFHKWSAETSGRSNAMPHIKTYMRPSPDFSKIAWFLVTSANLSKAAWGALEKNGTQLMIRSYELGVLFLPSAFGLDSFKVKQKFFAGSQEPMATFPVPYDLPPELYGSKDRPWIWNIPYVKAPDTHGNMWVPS

[3] = target: T1, DNA topoisomerase 1 (Homo sapiens); assay: Inhibition of recombinant Top1 (unknown origin) using 3'-[32P]-end-labeled 117 bp oligonucleotide as substrate after 20 mins by SDS-PAGE analysis relative to 1 uM MJ-3-65
SF-539 = assay: Growth inhibition of human SF539 cells; format: functional
Outline: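 Human cancer cell line panel, compounds tested at concentrations up to 10 μM. GI50 per cell line is the mean of two determinations where a standard error is given, otherwise from one determination.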

MDA-MB-435 = assay: Growth inhibition of human MDA-MB-435 cells; format: functional
SN12C = assay: Growth inhibition of human SN12C cells; format: functional
DU-145 = assay: Growth inhibition of human DU145 cells; format: functional
OVCAR-3 = assay: Growth inhibition of human OVCAR3 cells; format: functional
UACC-62 = assay: Growth inhibition of human UACC62 cells; format: functional
HCT-116 = assay: Growth inhibition of human HCT116 cells; format: functional
HOP-62 = assay: Growth inhibition of human HOP62 cells; format: functional
[4] = target: T1, DNA topoisomerase 1 (Homo sapiens); assay: Inhibition of recombinant Top1 (unknown origin) using 3'-[32P]-end-labeled 117 bp oligonucleotide as substrate assessed as suppression of DNA cleavage at 100 uM by SDS-PAGE analysis; outline: as §1

Structure (SMILES): CCOC(=O)CNc1ccc2c3c(n(C)c(=O)c2c1)-c1ccccc1C3=O
inhibition [1]: inactive
IC50 [2]: > 111000 nM

Structure (SMILES): COC(=O)CCCC(=O)Nc1ccc2c3c(n(C)c(=O)c2c1)-c1ccccc1C3=O
inhibition [1]: inactive
IC50 [2]: > 111000 nM

Structure (SMILES): N#Cc1ccc2c3c(n(CCCN4CCOCC4)c(=O)c2c1)-c1ccccc1C3=O
inhibition [3]: Active
IC50 [2]: > 111000 nM

Structure (SMILES): COC(=O)C(=O)Nc1ccc2c3c(n(CCCN)c(=O)c2c1)-c1ccccc1C3=O
inhibition [1]: inactive
GI50 (SF-539): 6900 nM
GI50 (MDA-MB-435): 3360 nM
GI50 (SN12C): 2530 nM
GI50 (DU-145): 1110 nM
GI50 (OVCAR-3): 4010 nM
GI50 (UACC-62): 1220 nM
GI50 (HCT-116): 570 nM
GI50 (HOP-62): 650 nM
IC50 [2]: 45000 nM

Structure (SMILES): COC(=O)CCCC(=O)Nc1ccc2c3c(n(CCCNC(=O)OC(C)(C)C)c(=O)c2c1)-c1ccccc1C3=O
inhibition [1]: inactive
IC50 [2]: > 111000 nM

Structure (SMILES): CN(C)CCCn1c2c(c3ccc(C#N)cc3c1=O)C(=O)c1cc3c(cc1-2)OCO3
inhibition [4]: Active
IC50 [2]: > 111000 nM

Structure (SMILES): COC(=O)CC(=O)Nc1ccc2c3c(n(CCCNC(=O)OC(C)(C)C)c(=O)c2c1)-c1ccccc1C3=O
inhibition [1]: inactive
IC50 [2]: > 111000 nM

Structure (SMILES): COC(=O)CCCCC(=O)Nc1ccc2c3c(n(C)c(=O)c2c1)-c1ccccc1C3=O
inhibition [1]: inactive
IC50 [2]: > 111000 nM

Structure (SMILES): COc1ccc2c(c1)-c1c(c3ccc([N+](=O)[O-])cc3c(=O)n1CCCBr)C2=O
inhibition [3]: Active
IC50 [2]: > 111000 nM

Structure (SMILES): COC(=O)CC(=O)Nc1ccc2c3c(n(C)c(=O)c2c1)-c1ccccc1C3=O
inhibition [1]: inactive
IC50 [2]: > 111000 nM

Structure (SMILES): Cn1c2c(c3ccc(NCC(=O)O)cc3c1=O)C(=O)c1ccccc1-2
inhibition [1]: inactive
IC50 [2]: > 111000 nM

GI50 (MDA-MB-435): 120 nM
GI50 (DU-145): < 10 nM
GI50 (OVCAR-3): 20 nM
GI50 (HCT-116): < 10 nM
Structure (SMILES): COc1ccc2c(c1)C(=O)c1c-2n(CCCN)c(=O)c2cc(N)ccc12
GI50 (SF-539): 30 nM
GI50 (SN12C): < 10 nM
GI50 (UACC-62): 100 nM
GI50 (HOP-62): < 10 nM

GI50 (MDA-MB-435): 30 nM
GI50 (DU-145): < 10 nM
GI50 (OVCAR-3): 30 nM
GI50 (HCT-116): < 10 nM
inhibition [4]: inactive
inhibition [3]: Active
Structure (SMILES): COc1ccc2c(c1)-c1c(c3ccc([N+](=O)[O-])cc3c(=O)n1CCCn1ccnc1)C2=O
GI50 (SF-539): < 10 nM
GI50 (SN12C): < 10 nM
GI50 (UACC-62): < 10 nM
GI50 (HOP-62): < 10 nM

inhibition [3]: Active
Structure (SMILES): Cn1c2c(c3ccc(NC(=O)C(=O)O)cc3c1=O)C(=O)c1ccccc1-2

Structure (SMILES): COc1ccc2c(c1)-c1c(c3ccc([N+](=O)[O-])cc3c(=O)n1CCCN=[N+]=[N-])C2=O
inhibition [1]: inactive
IC50 [2]: > 111000 nM

inhibition [1]: inactive
Structure (SMILES): CC(=O)Nc1ccc2c3c(n(CCCO)c(=O)c2c1)-c1ccccc1C3=O

Structure (SMILES): CC(C)(C)OC(=O)NCCCn1c2c(c3ccc(NCC(=O)O)cc3c1=O)C(=O)c1ccccc1-2
inhibition [1]: inactive
IC50 [2]: > 111000 nM

Structure (SMILES): COC(=O)CCC(=O)Nc1ccc2c3c(n(C)c(=O)c2c1)-c1ccccc1C3=O
IC50 [2]: > 111000 nM

inhibition [3]: Active
Structure (SMILES): CC(=O)Nc1ccc2c3c(n(CCCN=[N+]=[N-])c(=O)c2c1)-c1ccccc1C3=O

GI50 (MDA-MB-435): 4300 nM
GI50 (DU-145): 770 nM
GI50 (OVCAR-3): 3520 nM
GI50 (HCT-116): 510 nM
Structure (SMILES): COC(=O)CCCCC(=O)Nc1ccc2c3c(n(CCCN)c(=O)c2c1)-c1ccccc1C3=O
GI50 (SF-539): 5650 nM
GI50 (SN12C): 1820 nM
GI50 (UACC-62): 2430 nM
GI50 (HOP-62): 2320 nM

GI50 (MDA-MB-435): 580 nM
GI50 (DU-145): 180 nM
GI50 (OVCAR-3): 540 nM
GI50 (HCT-116): 60 nM
inhibition [3]: Active
Structure (SMILES): COc1ccc2c(c1)-c1c(c3ccc([N+](=O)[O-])cc3c(=O)n1CCCN)C2=O
GI50 (SF-539): 610 nM
GI50 (SN12C): 150 nM

GI50 (MDA-MB-435): 960 nM
GI50 (DU-145): 50 nM
GI50 (OVCAR-3): 1320 nM
GI50 (HCT-116): 70 nM
Structure (SMILES): COc1ccc2c(c1)C(=O)c1c-2n(CCCN)c(=O)c2cc(I)ccc12
GI50 (SF-539): 390 nM
GI50 (SN12C): 50 nM
GI50 (UACC-62): 140 nM
GI50 (HOP-62): 140 nM
